# What was measured:
# Assay type in all cases: functional
# Escherichia coli [1] = experiment: Antibacterial activity against extended-spectrum beta-lactamase producing Escherichia coli isolate 212648 after 18 hrs by CLSI broth microdilution method; details: isolate 212648, 18 h
# Escherichia coli [2] = experiment: Selectivity index, ratio of MIC for against extended-spectrum beta-lactamase producing Escherichia coli isolate 208687 to MIC for extended-spectrum beta-lactamase producing Escherichia coli isolate 208687 in presence of BPL
# Escherichia coli [3] = experiment: Antibacterial activity against Escherichia coli isolate 210737 after 18 hrs by CLSI broth microdilution method; details: isolate 210737, 18 h
# Escherichia coli [4] = experiment: Antibacterial activity against extended-spectrum beta-lactamase producing Escherichia coli isolate 208687 after 18 hrs by CLSI broth microdilution method; details: isolate 208687, 18 h
# Escherichia coli [5] = experiment: Antibacterial activity against extended-spectrum beta-lactamase producing Escherichia coli isolate 208687 after 18 hrs in presence of BPL by CLSI broth microdilution method; details: isolate 208687, 18 h
# Method in brief: (§1)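 CLSI broth microdilution against clinical isolates (ESBL E. coli, KPC-2 MDR K. pneumoniae, IMP-4 MDR P. aeruginosa; five per species). Iron limitation: Mueller-Hinton broth supplemented with 16 mg/liter 2,2'-bipyridyl to complex iron and induce iron uptake systems. Read-out: MIC.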
# Escherichia coli [6] = experiment: Antibacterial activity against Escherichia coli isolate 210737 after 18 hrs in presence of BPL by CLSI broth microdilution method; details: isolate 210737, 18 h; method in brief: as §1
# Escherichia coli [7] = experiment: Selectivity index, ratio of MIC for against Escherichia coli isolate 210737 to MIC for Escherichia coli isolate 210737 in presence of BPL
# Escherichia coli [8] = experiment: Antibacterial activity against extended-spectrum beta-lactamase producing Escherichia coli isolate 212648 after 18 hrs in presence of BPL by CLSI broth microdilution method; details: isolate 212648, 18 h; method in brief: as §1
# Escherichia coli [9] = experiment: Selectivity index, ratio of MIC for against extended-spectrum beta-lactamase producing Escherichia coli isolate 212648 to MIC for extended-spectrum beta-lactamase producing Escherichia coli isolate 212648 in presence of BPL
# Escherichia coli [10] = experiment: Antibacterial activity against extended-spectrum beta-lactamase producing Escherichia coli isolate 209285 after 18 hrs by CLSI broth microdilution method; details: isolate 209285, 18 h
# Escherichia coli [11] = experiment: Antibacterial activity against extended-spectrum beta-lactamase producing Escherichia coli isolate 209285 after 18 hrs in presence of BPL by CLSI broth microdilution method; details: isolate 209285, 18 h; method in brief: as §1
# Escherichia coli [12] = experiment: Selectivity index, ratio of MIC for against extended-spectrum beta-lactamase producing Escherichia coli isolate 209285 to MIC for extended-spectrum beta-lactamase producing Escherichia coli isolate 209285 in presence of BPL
# Escherichia coli [13] = experiment: Antibacterial activity against extended-spectrum beta-lactamase producing Escherichia coli isolate 106342 after 18 hrs by CLSI broth microdilution method; details: isolate 106342, 18 h
# Escherichia coli [14] = experiment: Antibacterial activity against extended-spectrum beta-lactamase producing Escherichia coli isolate 106342 after 18 hrs in presence of BPL by CLSI broth microdilution method; details: isolate 106342, 18 h; method in brief: as §1
# Escherichia coli [15] = experiment: Selectivity index, ratio of MIC for against extended-spectrum beta-lactamase producing Escherichia coli isolate 106342 to MIC for extended-spectrum beta-lactamase producing Escherichia coli isolate 106342 in presence of BPL
# Klebsiella pneumoniae [16] = experiment: Antibacterial activity against KPC-2 producing Klebsiella pneumoniae isolate 212423 after 18 hrs by CLSI broth microdilution method; details: isolate 212423, 18 h
# Klebsiella pneumoniae [17] = experiment: Antibacterial activity against KPC-2 producing Klebsiella pneumoniae isolate 212423 after 18 hrs in presence of BPL by CLSI broth microdilution method; details: isolate 212423, 18 h; method in brief: as §1
# Klebsiella pneumoniae [18] = experiment: Selectivity index, ratio of MIC for against KPC-2 producing Klebsiella pneumoniae isolate 212423 to MIC for against KPC-2 producing Klebsiella pneumoniae isolate 212423 in presence of BPL
# Klebsiella pneumoniae [19] = experiment: Antibacterial activity against KPC-2 producing Klebsiella pneumoniae isolate 209632 after 18 hrs by CLSI broth microdilution method; details: isolate 209632, 18 h
# Klebsiella pneumoniae [20] = experiment: Antibacterial activity against KPC-2 producing Klebsiella pneumoniae isolate 209632 after 18 hrs in presence of BPL by CLSI broth microdilution method; details: isolate 209632, 18 h; method in brief: as §1
# Klebsiella pneumoniae [21] = experiment: Selectivity index, ratio of MIC for against KPC-2 producing Klebsiella pneumoniae isolate 209632 to MIC for against KPC-2 producing Klebsiella pneumoniae isolate 209632 in presence of BPL
# Klebsiella pneumoniae [22] = experiment: Antibacterial activity against KPC-2 producing Klebsiella pneumoniae isolate 209735 after 18 hrs by CLSI broth microdilution method; details: isolate 209735, 18 h
# Klebsiella pneumoniae [23] = experiment: Antibacterial activity against KPC-2 producing Klebsiella pneumoniae isolate 209735 after 18 hrs in presence of BPL by CLSI broth microdilution method; details: isolate 209735, 18 h; method in brief: as §1
# Klebsiella pneumoniae [24] = experiment: Selectivity index, ratio of MIC for against KPC-2 producing Klebsiella pneumoniae isolate 209735 to MIC for against KPC-2 producing Klebsiella pneumoniae isolate 209735 in presence of BPL
# Klebsiella pneumoniae [25] = experiment: Antibacterial activity against KPC-2 producing Klebsiella pneumoniae isolate 212232 after 18 hrs by CLSI broth microdilution method; details: isolate 212232, 18 h
# Klebsiella pneumoniae [26] = experiment: Antibacterial activity against KPC-2 producing Klebsiella pneumoniae isolate 212232 after 18 hrs in presence of BPL by CLSI broth microdilution method; details: isolate 212232, 18 h; method in brief: as §1
# Klebsiella pneumoniae [27] = experiment: Selectivity index, ratio of MIC for against KPC-2 producing Klebsiella pneumoniae isolate 212232 to MIC for against KPC-2 producing Klebsiella pneumoniae isolate 212232 in presence of BPL
# Klebsiella pneumoniae [28] = experiment: Antibacterial activity against KPC-2 producing Klebsiella pneumoniae isolate 212229 after 18 hrs by CLSI broth microdilution method; details: isolate 212229, 18 h
# Klebsiella pneumoniae [29] = experiment: Antibacterial activity against KPC-2 producing Klebsiella pneumoniae isolate 212229 after 18 hrs in presence of BPL by CLSI broth microdilution method; details: isolate 212229, 18 h; method in brief: as §1
# Klebsiella pneumoniae [30] = experiment: Selectivity index, ratio of MIC for against KPC-2 producing Klebsiella pneumoniae isolate 212229 to MIC for against KPC-2 producing Klebsiella pneumoniae isolate 212229 in presence of BPL
# Pseudomonas aeruginosa [31] = experiment: Antibacterial activity against IMP-4 producing Pseudomonas aeruginosa isolate 212886 after 18 hrs by CLSI broth microdilution method; details: isolate 212886, 18 h
# Pseudomonas aeruginosa [32] = experiment: Antibacterial activity against IMP-4 producing Pseudomonas aeruginosa isolate 212886 after 18 hrs in presence of BPL by CLSI broth microdilution method; details: isolate 212886, 18 h; method in brief: as §1
# Pseudomonas aeruginosa [33] = experiment: Selectivity index, ratio of MIC for against IMP-4 producing Pseudomonas aeruginosa isolate 212886 to MIC for against IMP-4 producing Pseudomonas aeruginosa isolate 212886 in presence of BPL
# Pseudomonas aeruginosa [34] = experiment: Antibacterial activity against IMP-4 producing Pseudomonas aeruginosa isolate 209471 after 18 hrs by CLSI broth microdilution method; details: isolate 209471, 18 h
# Pseudomonas aeruginosa [35] = experiment: Antibacterial activity against IMP-4 producing Pseudomonas aeruginosa isolate 209471 after 18 hrs in presence of BPL by CLSI broth microdilution method; details: isolate 209471, 18 h; method in brief: as §1
# Pseudomonas aeruginosa [36] = experiment: Selectivity index, ratio of MIC for against IMP-4 producing Pseudomonas aeruginosa isolate 209471 to MIC for against IMP-4 producing Pseudomonas aeruginosa isolate 209471 in presence of BPL
# Pseudomonas aeruginosa [37] = experiment: Antibacterial activity against IMP-4 producing Pseudomonas aeruginosa isolate 208247 after 18 hrs by CLSI broth microdilution method; details: isolate 208247, 18 h
# Pseudomonas aeruginosa [38] = experiment: Antibacterial activity against IMP-4 producing Pseudomonas aeruginosa isolate 208247 after 18 hrs in presence of BPL by CLSI broth microdilution method; details: isolate 208247, 18 h; method in brief: as §1
# Pseudomonas aeruginosa [39] = experiment: Selectivity index, ratio of MIC for against IMP-4 producing Pseudomonas aeruginosa isolate 208247 to MIC for against IMP-4 producing Pseudomonas aeruginosa isolate 208247 in presence of BPL
# Pseudomonas aeruginosa [40] = experiment: Antibacterial activity against IMP-4 producing Pseudomonas aeruginosa isolate 209321 after 18 hrs by CLSI broth microdilution method; details: isolate 209321, 18 h
# Pseudomonas aeruginosa [41] = experiment: Antibacterial activity against IMP-4 producing Pseudomonas aeruginosa isolate 209321 after 18 hrs in presence of BPL by CLSI broth microdilution method; details: isolate 209321, 18 h; method in brief: as §1
# Pseudomonas aeruginosa [42] = experiment: Selectivity index, ratio of MIC for against IMP-4 producing Pseudomonas aeruginosa isolate 209321 to MIC for against IMP-4 producing Pseudomonas aeruginosa isolate 209321 in presence of BPL
# Pseudomonas aeruginosa [43] = experiment: Antibacterial activity against IMP-4 producing Pseudomonas aeruginosa isolate 207272 after 18 hrs by CLSI broth microdilution method; details: isolate 207272, 18 h
# Pseudomonas aeruginosa [44] = experiment: Antibacterial activity against IMP-4 producing Pseudomonas aeruginosa isolate 207272 after 18 hrs in presence of BPL by CLSI broth microdilution method; details: isolate 207272, 18 h; method in brief: as §1
# Pseudomonas aeruginosa [45] = experiment: Selectivity index, ratio of MIC for against IMP-4 producing Pseudomonas aeruginosa isolate 207272 to MIC for against IMP-4 producing Pseudomonas aeruginosa isolate 207272 in presence of BPL
smiles,measurement,setting,value
CC(C)C(O/N=C(\C(=O)N[C@@H]1C(=O)N(S(=O)(=O)O)[C@@H]1COC(=O)c1ccc(O)c(O)c1Cl)c1csc(N)n1)c1cc(=O)c(O)cn1O (stereo not given in full),MIC,Escherichia coli [1],32 µg/mL
same,Selectivity Index,Escherichia coli [2],2
same,MIC,Escherichia coli [3],> 64 µg/mL
same,MIC,Escherichia coli [4],32 µg/mL
same,MIC,Escherichia coli [5],16 µg/mL
same,MIC,Escherichia coli [6],> 64 µg/mL
same,Selectivity Index,Escherichia coli [7],1 - 2
same,MIC,Escherichia coli [8],16 µg/mL
same,Selectivity Index,Escherichia coli [9],2
same,MIC,Escherichia coli [10],32 µg/mL
same,MIC,Escherichia coli [11],32 µg/mL
same,Selectivity Index,Escherichia coli [12],1
same,MIC,Escherichia coli [13],16 µg/mL
same,MIC,Escherichia coli [14],8 µg/mL
same,Selectivity Index,Escherichia coli [15],2
same,MIC,Klebsiella pneumoniae [16],16 µg/mL
same,MIC,Klebsiella pneumoniae [17],4 µg/mL
same,Selectivity Index,Klebsiella pneumoniae [18],4
same,MIC,Klebsiella pneumoniae [19],32 µg/mL
same,MIC,Klebsiella pneumoniae [20],4 µg/mL
same,Selectivity Index,Klebsiella pneumoniae [21],8
same,MIC,Klebsiella pneumoniae [22],32 µg/mL
same,MIC,Klebsiella pneumoniae [23],4 µg/mL
same,Selectivity Index,Klebsiella pneumoniae [24],8
same,MIC,Klebsiella pneumoniae [25],32 µg/mL
same,MIC,Klebsiella pneumoniae [26],4 µg/mL
same,Selectivity Index,Klebsiella pneumoniae [27],8
same,MIC,Klebsiella pneumoniae [28],32 µg/mL
same,MIC,Klebsiella pneumoniae [29],4 µg/mL
same,Selectivity Index,Klebsiella pneumoniae [30],8
same,MIC,Pseudomonas aeruginosa [31],> 64 µg/mL
same,MIC,Pseudomonas aeruginosa [32],> 64 µg/mL
same,Selectivity Index,Pseudomonas aeruginosa [33],1 - 2
same,MIC,Pseudomonas aeruginosa [34],64 µg/mL
same,MIC,Pseudomonas aeruginosa [35],64 µg/mL
same,Selectivity Index,Pseudomonas aeruginosa [36],1
same,MIC,Pseudomonas aeruginosa [37],> 64 µg/mL
same,MIC,Pseudomonas aeruginosa [38],> 64 µg/mL
same,Selectivity Index,Pseudomonas aeruginosa [39],1 - 2
same,MIC,Pseudomonas aeruginosa [40],64 µg/mL
same,MIC,Pseudomonas aeruginosa [41],32 µg/mL
same,Selectivity Index,Pseudomonas aeruginosa [42],2
same,MIC,Pseudomonas aeruginosa [43],> 64 µg/mL
same,MIC,Pseudomonas aeruginosa [44],> 64 µg/mL
same,Selectivity Index,Pseudomonas aeruginosa [45],1 - 2
